# Experimental data published in ChEMBL document CHEMBL3627629 (Bioorg Med Chem Lett, 2015).
# What was measured:
# Type in all cases: cell-based
# [1] = biological target: T1, Muscarinic acetylcholine receptor M1 (Homo sapiens, UniProt P11229); assay: Displacement of [3H]NMS from human muscarinic M1 receptor expressed in CHO cells after 2 hrs by liquid scintillation spectrometry analysis
# T1 sequence (P11229 whole entry): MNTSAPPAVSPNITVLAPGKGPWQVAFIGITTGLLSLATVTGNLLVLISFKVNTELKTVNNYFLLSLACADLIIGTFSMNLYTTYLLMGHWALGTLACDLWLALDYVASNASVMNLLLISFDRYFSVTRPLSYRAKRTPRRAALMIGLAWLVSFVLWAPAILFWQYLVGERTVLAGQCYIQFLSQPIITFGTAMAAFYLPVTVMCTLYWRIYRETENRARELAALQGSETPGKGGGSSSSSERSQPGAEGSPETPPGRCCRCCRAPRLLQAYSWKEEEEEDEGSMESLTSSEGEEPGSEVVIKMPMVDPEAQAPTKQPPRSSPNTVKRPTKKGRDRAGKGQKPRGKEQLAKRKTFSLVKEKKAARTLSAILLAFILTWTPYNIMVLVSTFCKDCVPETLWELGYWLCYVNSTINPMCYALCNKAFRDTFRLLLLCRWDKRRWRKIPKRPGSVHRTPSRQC
# In short: (§1)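 Membranes from CHO cells stably expressing recombinant human receptor: 10 µg protein/well for M1 and M5, 3 µg for M3. Incubated with 0.3 nM [3H]NMS and 1 nM–100 µM analog in 50 mM Tris-HCl pH 7.4, 2 h at 25 °C. Nonspecific binding defined with 1 µM atropine. GF/B filtration, washed three times. Ki from IC50 by Cheng-Prusoff. Three independent experiments in duplicate, mean ± SEM.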
# [2] = biological target: T2, Muscarinic acetylcholine receptor M5 (Homo sapiens, UniProt P08912); assay: Displacement of [3H]NMS from human muscarinic M5 receptor expressed in CHO cells after 2 hrs by liquid scintillation spectrometry analysis; in short: as §1
# T2 sequence (P08912 whole entry): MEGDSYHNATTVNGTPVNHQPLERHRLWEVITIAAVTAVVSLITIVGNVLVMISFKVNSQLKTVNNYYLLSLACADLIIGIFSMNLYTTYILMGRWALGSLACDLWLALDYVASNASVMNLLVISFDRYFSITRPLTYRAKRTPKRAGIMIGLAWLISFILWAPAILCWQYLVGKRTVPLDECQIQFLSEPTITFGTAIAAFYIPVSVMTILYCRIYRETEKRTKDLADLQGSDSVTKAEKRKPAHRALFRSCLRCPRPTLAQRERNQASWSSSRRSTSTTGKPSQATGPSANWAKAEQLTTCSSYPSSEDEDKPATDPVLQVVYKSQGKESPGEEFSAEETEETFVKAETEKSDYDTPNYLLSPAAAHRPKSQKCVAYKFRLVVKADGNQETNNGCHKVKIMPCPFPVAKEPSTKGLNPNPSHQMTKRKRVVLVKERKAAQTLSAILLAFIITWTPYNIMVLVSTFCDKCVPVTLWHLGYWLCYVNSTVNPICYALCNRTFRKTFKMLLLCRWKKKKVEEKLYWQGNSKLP
# [3] = biological target: Muscarinic acetylcholine receptor M3 (Homo sapiens, UniProt P20309); assay: Displacement of [3H]NMS from human muscarinic M3 receptor expressed in CHO cells after 2 hrs by liquid scintillation spectrometry analysis; in short: as §1
# Chain of Muscarinic acetylcholine receptor M3 (P20309 whole entry): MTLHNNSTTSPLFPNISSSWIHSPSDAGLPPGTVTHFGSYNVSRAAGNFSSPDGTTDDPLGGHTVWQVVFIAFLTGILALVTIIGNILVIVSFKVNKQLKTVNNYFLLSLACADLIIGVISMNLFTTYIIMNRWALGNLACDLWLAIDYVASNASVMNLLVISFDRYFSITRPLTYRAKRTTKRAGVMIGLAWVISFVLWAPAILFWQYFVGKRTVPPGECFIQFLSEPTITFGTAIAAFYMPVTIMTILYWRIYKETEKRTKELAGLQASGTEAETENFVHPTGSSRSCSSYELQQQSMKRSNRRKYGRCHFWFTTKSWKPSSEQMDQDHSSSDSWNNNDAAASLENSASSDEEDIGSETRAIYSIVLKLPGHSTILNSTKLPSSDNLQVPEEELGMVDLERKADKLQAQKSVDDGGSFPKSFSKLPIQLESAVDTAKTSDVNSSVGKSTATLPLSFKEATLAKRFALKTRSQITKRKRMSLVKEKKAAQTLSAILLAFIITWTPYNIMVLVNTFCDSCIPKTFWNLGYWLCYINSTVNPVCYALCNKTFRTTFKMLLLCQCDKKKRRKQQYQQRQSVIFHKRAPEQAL
Structure (SMILES),Ki [1] [µM],Ki [2] [µM],Ki [3] [µM]
COc1ccc(CCC(=O)NCC2(c3ccccc3)CCN(C)CC2)cc1,3.44,1.81,1.54
COc1ccc(CCOC(=O)C2(c3ccccc3)CCN(C)CC2)cc1OC,10.8,6.95,5.26
COc1ccc(CCOC(=O)C2(c3ccccc3)CCN(C)CC2)cc1,1.2,0.87,0.64
COc1ccc(CCNC(=O)C2(c3ccccc3)CCN(C)CC2)cc1OC,> 30,> 30,> 10
COc1ccc(CCNC(=O)C2(c3ccccc3)CCN(C)CC2)cc1,> 10,6.97,3.29
COc1ccc(CCC(=O)OCC2(c3ccccc3)CCN(C)CC2)cc1OC,3.63,2.14,4.6
COc1ccc(CCC(=O)OCC2(c3ccccc3)CCN(C)CC2)cc1,0.67,0.38,0.37
COc1ccc(CCC(=O)NCC2(c3ccccc3)CCN(C)CC2)cc1OC,> 10,> 10,> 30
COc1ccc(CCNC(=O)OCC2(c3ccccc3)CCN(C)CC2)cc1OC,5.09,5.41,4.03
COc1ccc(CCOC(=O)NCC2(c3ccccc3)CCN(C)CC2)cc1,2.91,2.05,2.3
COc1ccc(CCNC(=O)NCC2(c3ccccc3)CCN(C)CC2)cc1OC,> 10,> 10,> 10
COc1ccc(CCNC(=O)NCC2(c3ccccc3)CCN(C)CC2)cc1,5.4,4.3,3.55
